Screens deposited in PubChem by Johns Hopkins Ion Channel Center.
The list is not random: actives were taken first. Their share in the collection is about 2.3%.
TRPC6 inhibitor – inhibitors of mouse TRPC6 channel; Q61143; HEK293-TRPC6, membrane potential dye, ACh-evoked depolarization; stronger effect = lower value; B-score at 10 µM; 310,000 tested, 1.1% active;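 active = B-score under library mean minus 3 SD, initial fluorescence not abnormally high, positive integrated signal ratio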;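 also: B-score derived from integrated fluorescence ratio over the kinetic read; more negative B-score means stronger inhibition of depolarization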
Target sequence (Q61143 whole entry, looked up): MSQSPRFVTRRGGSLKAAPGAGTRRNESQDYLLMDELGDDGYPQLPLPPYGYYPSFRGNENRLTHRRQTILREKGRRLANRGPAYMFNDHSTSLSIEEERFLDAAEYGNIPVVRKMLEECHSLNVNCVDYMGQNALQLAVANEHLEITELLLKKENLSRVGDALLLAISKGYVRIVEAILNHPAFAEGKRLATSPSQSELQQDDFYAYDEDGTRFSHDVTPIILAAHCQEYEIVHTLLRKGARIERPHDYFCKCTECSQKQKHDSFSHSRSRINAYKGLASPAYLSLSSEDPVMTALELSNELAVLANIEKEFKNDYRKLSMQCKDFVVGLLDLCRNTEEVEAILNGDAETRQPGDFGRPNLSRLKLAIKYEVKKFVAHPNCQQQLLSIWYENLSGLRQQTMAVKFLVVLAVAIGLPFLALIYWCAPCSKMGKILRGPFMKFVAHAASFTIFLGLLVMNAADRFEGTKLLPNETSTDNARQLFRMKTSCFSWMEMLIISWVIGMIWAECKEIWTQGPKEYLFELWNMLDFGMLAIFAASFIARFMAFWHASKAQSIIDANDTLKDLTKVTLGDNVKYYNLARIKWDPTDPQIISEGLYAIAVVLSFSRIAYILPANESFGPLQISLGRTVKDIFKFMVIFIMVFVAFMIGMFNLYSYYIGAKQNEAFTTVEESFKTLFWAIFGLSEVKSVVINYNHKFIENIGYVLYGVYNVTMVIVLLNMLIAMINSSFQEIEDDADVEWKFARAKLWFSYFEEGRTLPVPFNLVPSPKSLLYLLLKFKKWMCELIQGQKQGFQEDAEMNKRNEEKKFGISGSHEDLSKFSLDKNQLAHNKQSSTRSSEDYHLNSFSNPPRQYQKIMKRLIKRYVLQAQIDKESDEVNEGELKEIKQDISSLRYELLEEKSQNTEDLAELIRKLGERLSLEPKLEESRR
TRPC6 activator – mouse TRPC6 channel activation; HEK293-TRPC6 membrane potential dye fluorescence; stronger effect = higher value; Q61143; 310,000 tested, 0.13% active; AID 2550; B-score at 10 µM;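 active = B-score of the integrated fluorescence ratio above library mean plus 3 SD, and starting fluorescence ratio within library mean plus 5 SD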;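 also: higher score means more depolarization so channel activation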
TRPC4 inh – TRPC4 (mouse) channel inhibition; Q9QUQ5; HEK293 TRPC4beta/mu-opioid, DAMGO-evoked Fluo4 calcium flux; stronger effect = lower value; B-score at 10 µM; 300,000 tested, 0.39% active; AID 2247;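 active = B-score over 3 SD under the library average, no early fluorescence shift, positive overall ratio signal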
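Signal: kinetic Fluo4 fluorescence imaging of calcium influx. Material: stable TRPC4beta/mu-opioid receptor HEK293 cells. Probe or stimulus: DAMGO in two steps, submaximal then maximal.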
TRPC4 agonist – activators of mouse TRPC4 channel | B-score at 10 µM | AID 2237 | Q9QUQ5 | 310,000 tested, 0.49% active | HEK293 TRPC4beta/mu-opioid, Fluo4 calcium fluorescence; stronger effect = higher value;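 active = B-score above 5 SD of library B-scores, and initial fluorescence ratio not above library mean plus 5 SD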;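 also: positive B-score marks a calcium rise read as TRPC4 activation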
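Incubation: 45 min room-temperature Fluo4 loading, 110 s read / System: HEK293 cells stably co-expressing mouse TRPC4beta and mu-opioid receptor / Signal: Fluo4 fluorescence, kinetic / Control set: buffer (low) and maximal DAMGO (high) / Measure: integrated baseline-normalised fluorescence ratio, converted to per-well B score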
TRPC4 PAM – allosteric potentiators of mouse TRPC4 channel; Q9QUQ5; HEK293 TRPC4beta/mu-opioid, DAMGO EC20, Fluo-4 Ca2+ flux; stronger effect = higher value; B-score at 10 µM; 310,000 tested, 0.42% active; AID 2227;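 active = B-score of calcium response area above 5 SD of library B-scores, with initial fluorescence ratio within 5 SD of library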;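 also: B-score of integrated fluorescence ratio over time as area under calcium response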
TRPC4 sel inh 2 – second check of whether TRPC6 inhibitors also affect mouse TRPC4; shares compounds with TRPC6 inhibitor; inhibition, % at 10 µM; HEK293 TRPC4/MOR, membrane potential dye fluorescence; channel activated by saturating DAMGO dose; AID 2776; 920 tested, 42% active;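 active = compounds whose fluorescence signal differed from control wells by over 3 SD, either direction, in both duplicate plates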
TRPC4 spec – tests whether TRPC6 inhibitors also affect mouse TRPC4 | shares compounds with TRPC6 inhibitor | HEK293 TRPC4/mu-opioid, membrane potential fluorescence | activity change, negative = inhibition, % at 10 µM | 920 tested, 61% active | AID 2777;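 active = rise or fall in signal beyond 3 SD of buffer-only wells in both replicate plates, either sign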;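 also: integrated kinetic ratio of fluorescence range over baseline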
HEK293 MPD ctr 2-1 – second check of TRPC6 inhibitor effects in parental HEK293 cells; 920 tested, 31% active; shares compounds with TRPC6 inhibitor; parental HEK293 membrane potential dye fluorescence; maximal acetylcholine challenge after compound addition; signal change vs control, % at 10 µM; AID 2779;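 active = membrane potential signal moving either way by over 3 SD of the maximum-effect control, in both duplicate plates, meaning non-specific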
HEK293 MPD ctr-1 – checks TRPC6 inhibitor effects in parental HEK293 cells | AID 2780 | membrane potential signal change, % at 10 µM | 920 tested, 60% active | parental HEK293 membrane potential dye fluorescence | shares compounds with TRPC6 inhibitor;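 active = membrane potential signal shifting up or down by more than 3 SD of buffer-only wells, on both duplicate plates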
HEK293 MPD ctr-2 – parental HEK293 nonspecific activity of TRPC6 modulators; 2,400 tested, 51% active; shares compounds with TRPC6 inhibitor; membrane potential signal change, % at 10 µM; membrane potential dye fluorescence;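 active = membrane potential signal moves up or down beyond 5 SD from buffer-only wells, on both duplicate plates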
HEK293 MPD ctr 2-2 – second check of TRPC6 modulator effects in parental HEK293 cells; shares compounds with TRPC6 inhibitor; membrane potential dye fluorescence; after compound, maximal acetylcholine stimulation; inhibition, % at 10 µM; 2,400 tested, 14% active; AID 488926;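 active = membrane potential signal drops by more than 5 SD from the mean control signal, in both duplicate plates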;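 also: plate controls were acetylcholine ECmax control wells for no effect and buffer only wells for full effect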
TRPC4/MOR mod – mouse TRPC4 off-target activity of TRPC6 modulators; shares compounds with TRPC6 inhibitor; HEK293 TRPC4/mu-opioid, membrane potential fluorescence; percent change from control (negative = decrease, positive = increase), % at 10 µM; 2,400 tested, 69% active;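 active = membrane potential signal moved up or down beyond 5 SD of buffer control wells, in both duplicate plates, actives on both sides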;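 also: plate controls were assay buffer wells for no effect and DAMGO maximal-effect wells for full effect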
TRPC4 ctr inh 2 – second selectivity test of TRPC6 modulators against mouse TRPC4; shares compounds with TRPC6 inhibitor; HEK293 TRPC4/mu-opioid, membrane potential dye fluorescence; stimulated with maximal-effect DAMGO; inhibition, % at 10 µM; 2,400 tested, 55% active;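 active = drop in membrane potential signal beyond 5 SD of the control wells in both duplicate plates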;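 also: TRPC4 counter screen for TRPC6 hits run under conditions tuned for TRPC6 not TRPC4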
TRPC6 block conf – mouse TRPC6 inhibitor confirmation; inhibition, % at 10 µM; shares compounds with TRPC6 inhibitor; 3,300 tested, 43% active; AID 488960; HEK293-TRPC6, membrane potential dye, ACh-evoked depolarization;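 active = fluorescence ratio falls more than 5 SD below the full-stimulation control mean, in both duplicate runs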;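 also: integrated fluorescence ratio of peak minus minimum over baseline after agonist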
TRPC6 act confirm – mouse TRPC6 activator confirmation. shares compounds with TRPC6 inhibitor. HEK293-TRPC6 membrane potential dye fluorescence, FDSS. activation, % at 10 µM. 2,800 tested, 11% active;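 active = ratio signal rise beyond 5 SD above unstimulated control wells' mean, seen in both duplicate runs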;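 also: plate controls were buffer EC0 wells for no effect and acetylcholine ECmax response for full effect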
Numbers without * were called inactive.

How did Cc1cccc2c1ncc1c(=O)n(-c3ccccc3)[nH]c12 do in these assays?
TRPC6 inhibitor: inactive; TRPC6 activator: inactive; TRPC4 inh: inactive; TRPC4 agonist: inactive; TRPC4 PAM: inactive

What do the screens show for `CN(C)CCCN1c2ccc([N+](=O)[O-])cc2CCc2cc([N+](=O)[O-])ccc21`?
TRPC6 inhibitor: -12*; TRPC6 activator: inactive; TRPC4 inh: inactive; TRPC4 agonist: inactive; TRPC4 PAM: inactive; HEK293 MPD ctr-2: -358%*; HEK293 MPD ctr 2-2: 86%*; TRPC4/MOR mod: -60%*; TRPC4 ctr inh 2: 84%*; TRPC6 block conf: 83%*; TRPC6 act confirm: inactive

How did CCOCCCNC(=S)N1C2CCC1CC(NC(=O)Nc1ccc(C(=O)OCC)cc1)C2 (stereo unspecified) do in these assays?
TRPC6 inhibitor: -7.2*; TRPC6 activator: inactive; TRPC4 inh: inactive; TRPC4 agonist: inactive; TRPC4 PAM: inactive; HEK293 MPD ctr-2: inactive; HEK293 MPD ctr 2-2: inactive; TRPC4/MOR mod: inactive; TRPC4 ctr inh 2: inactive; TRPC6 block conf: 66%*

How did COc1ccc(-c2csc(N(CCCN(C)C)C(=O)c3ccccc3C)n2)cc1 do in these assays?
TRPC6 inhibitor: -8.9*; TRPC6 activator: inactive; TRPC4 inh: inactive; TRPC4 agonist: inactive; TRPC4 PAM: inactive; TRPC4 sel inh 2: 43%*; TRPC4 spec: inactive; HEK293 MPD ctr 2-1: inactive; HEK293 MPD ctr-1: inactive; TRPC6 block conf: 62%*; TRPC6 act confirm: inactive

What do the screens show for `CCOC(=O)N1CCN(C(=O)c2cccc(S(=O)(=O)Nc3ccc(Br)cc3)c2)CC1`?
TRPC6 inhibitor: -9*; TRPC6 activator: inactive; TRPC4 inh: inactive; TRPC4 agonist: inactive; TRPC4 PAM: inactive; TRPC4 sel inh 2: inactive; TRPC4 spec: inactive; HEK293 MPD ctr 2-1: 252%*; HEK293 MPD ctr-1: inactive; TRPC6 block conf: inactive

Results for NS(=O)(=O)c1ccc(NC(=O)COC(=O)c2cnccn2)cc1 ?
TRPC6 inhibitor: inactive; TRPC6 activator: inactive; TRPC4 inh: inactive; TRPC4 agonist: inactive; TRPC4 PAM: inactive

Results for N=c1c2c(ncn1Cc1ccco1)Oc1ccc3ccccc3c1C2c1ccccc1 (stereo unspecified) ?
TRPC6 inhibitor: inactive; TRPC6 activator: inactive; TRPC4 inh: inactive; TRPC4 agonist: inactive; TRPC4 PAM: inactive
